# From ChEMBL document CHEMBL1143652, “Joys of molecules. 2. Endeavors in chemical biology and medicinal chemistry” (J Med Chem, 2005)
# Experiments:
# [1] = tested on: Nucleic Acid; experiment: Binding affinity towards DNA extracted from MOLT-4 cells; format: cell-free; conditions: Homo sapiens
# [2] = tested on: 1A9/ptx-10; experiment: (§1) Inhibitory concentration against beta-tubulin mutant 1A9PTX10 cell growth; format: functional, cell-based; conditions: Homo sapiens
# [3] = tested on: 1A9/ptx-22; experiment: (§2) Inhibitory concentration against beta-tubulin mutant 1A9PTX22 cell line; format: functional, cell-based; conditions: Homo sapiens
# [4] = tested on: 1A9/ptx-10; experiment: as §1; format: functional, cell-based; conditions: Homo sapiens; remark: listed apart in the source
# [5] = target: Tubulin beta-4B chain (Homo sapiens) (UniProt P68371); experiment: Percent […] of tubulin by the compound; format: functional
# Tubulin beta-4B chain (Homo sapiens), sequence (P68371 whole entry): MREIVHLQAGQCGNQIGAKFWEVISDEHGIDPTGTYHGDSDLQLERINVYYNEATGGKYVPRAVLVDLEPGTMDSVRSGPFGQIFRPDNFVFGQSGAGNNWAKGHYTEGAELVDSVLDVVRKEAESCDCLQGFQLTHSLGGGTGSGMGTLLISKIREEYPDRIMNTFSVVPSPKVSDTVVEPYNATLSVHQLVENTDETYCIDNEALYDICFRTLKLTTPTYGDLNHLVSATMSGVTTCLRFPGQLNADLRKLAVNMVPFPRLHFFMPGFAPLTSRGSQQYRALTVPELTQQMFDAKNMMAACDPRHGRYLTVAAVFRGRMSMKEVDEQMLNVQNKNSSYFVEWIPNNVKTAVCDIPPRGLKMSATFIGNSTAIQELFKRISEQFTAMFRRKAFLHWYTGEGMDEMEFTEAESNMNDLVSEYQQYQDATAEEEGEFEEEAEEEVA
# In short: (§3)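 Tubulin polymerization was read as percent polymerization, with test drug at 100 µM and a 90 min incubation.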
# [6] = tested on: 1A9/ptx-22; experiment: as §2; format: functional, cell-based; conditions: Homo sapiens; remark: listed apart in the source
# [7] = tested on: 1A9; experiment: Inhibitory concentration against ovarian carcinoma 1A9 cell growth; format: functional, cell-based; conditions: Homo sapiens
# [8] = target: Somatostatin receptor; experiment: Binding affinity for SRIF (somatostatin) receptor; format: protein assay
# [9] = target: Tubulin beta-4B chain (Homo sapiens) (UniProt P68371); experiment: (§4) Tubulin polymerization at a concentration of 100 uM incubated for 90 minutes; format: functional; in short: as §3
# [10] = target: Tubulin beta-4B chain (Homo sapiens) (UniProt P68371); experiment: as §4; in short: as §3
Structure (SMILES),IC50 [2],IC50 [3],IC50 [4],IC50 [6],IC50 [7],further results
CCNC1COC(OC2C(OC)OC(C)C(NOC3CC(O)C(SC(=O)c4c(C)c(C)c(OC5OC(C)C(O)C(OC)C5O)c(OC)c4OC)C(C)O3)C2O)CC1OC (stereo not drawn),–,–,–,–,–,K obs [1]: 38 µM
C/C(=C\c1csc(C)n1)[C@@H]1C[C@@H]2O[C@]2(C)CCC[C@H](C)[C@H](O)[C@@H](C)C(=O)C(C)(C)[C@@H](O)CC(=O)O1 [PATUPILONE],1 nM,0.31 nM,1 nM,0.31 nM,0.13 nM,TP [5]: 98%
CCNC1COC(OC2C(OC)OC(C)C(NOC3CC(O)C(SC(=O)c4c(C)c(Br)c(OC5OC(C)C(O)C(OC)C5O)c(OC)c4OC)C(C)O3)C2O)CC1OC (stereo not drawn),–,–,–,–,–,K obs [1]: 10 µM
C/C(=C\c1cc(C)ccn1)[C@@H]1C[C@@H]2O[C@]2(C)CCC[C@H](C)[C@H](O)[C@@H](C)C(=O)C(C)(C)[C@@H](O)CC(=O)O1,0.36 nM,0.1 nM,0.36 nM,0.1 nM,0.1 nM,TP [5]: 90.3%
CCNC1COC(OC2C(OC)OC(C)C(NOC3CC(O)C(SC(=O)c4c(C)cc(OC5OC(C)C(O)C(OC)C5O)c(OC)c4OC)C(C)O3)C2O)CC1OC (stereo not drawn),–,–,–,–,–,K obs [1]: 180 µM
C/C(=C\c1cccc(C)n1)[C@@H]1C[C@@H]2O[C@]2(C)CCC[C@H](C)[C@H](O)[C@@H](C)C(=O)C(C)(C)[C@@H](O)CC(=O)O1,72 nM,18 nM,72 nM,18 nM,9 nM,TP [5]: 45%
NCCCCCOC[C@@H]1O[C@@H](OCCc2cc3ccccc3[nH]2)[C@@H](OCc2ccccc2)[C@@H](OCc2ccccc2)[C@@H]1OCc1ccccc1,–,–,–,–,–,IC50 [8]: 15000 nM
CCNC1COC(OC2C(OC)OC(C)C(NOC3CC(O)C(SC(=O)c4c(C)c(Cl)c(OC5OC(C)C(O)C(OC)C5O)c(OC)c4OC)C(C)O3)C2O)CC1OC (stereo not drawn),–,–,–,–,–,K obs [1]: 32 µM
OCCCCCNCC1OC(OCCc2cc3ccccc3[nH]2)C(OCc2ccccc2)C(OCc2ccccc2)C1OCc1ccccc1 (stereo not drawn),–,–,–,–,–,IC50 [8]: 14000 nM
CCNC1COC(OC2C(OC)OC(C)C(NOC3CC(O)C(SC(=O)c4c(C)c(I)c(OC5OC(C)C(O)C(OC)C5O)c(OC)c4OC)C(C)O3)C2O)CC1OC (stereo not drawn),–,–,–,–,–,K obs [1]: 4.1 µM
C/C(=C\c1ccc(C)cn1)[C@@H]1C[C@@H]2C[C@@H]2CCC[C@H](C)[C@H](O)[C@@H](C)C(=O)C(C)(C)[C@@H](O)CC(=O)O1,19.2 nM,4.22 nM,19.2 nM,4.22 nM,2.5 nM,–
C/C(=C\c1ccccn1)[C@@H]1C[C@@H]2O[C@]2(C)CCC[C@H](C)[C@H](O)[C@@H](C)C(=O)C(C)(C)[C@@H](O)CC(=O)O1,1 nM,0.15 nM,1 nM,0.15 nM,0.1 nM,TP [5]: 79.5%
NCCCCCCOCC1OC(OCCc2cc3ccccc3[nH]2)C(OCc2ccccc2)CC1OCc1ccccc1 (stereo not drawn),–,–,–,–,–,IC50 [8]: 6600 nM
NCCCCCOCC1OC(OCCc2cc3ccccc3[nH]2)CC(OCc2ccccc2)C1OCc1ccccc1 (stereo not drawn),–,–,–,–,–,IC50 [8]: 35000 nM
CO[C@]12C=C[C@](C)(O1)[C@@H](OC(=O)/C=C/c1csc(C)n1)C[C@H]1C(C)=CC[C@H](C(C)C)[C@H]1/C=C\2COC1OCC(O)C(O)C1OC(C)=O (stereo partly drawn),–,–,–,–,–,TP [9]: 56%; TP [10]: 56%
C/C(=C\c1csc(C)n1)[C@@H]1C[C@@H]2C[C@@]2(C)CCC[C@H](C)[C@H](O)[C@@H](C)C(=O)C(C)(C)CCC(=O)O1,52 nM,5 nM,52 nM,5 nM,15 nM,–
OCCCCCCNCC1OC(OCCc2cc3ccccc3[nH]2)C(OCc2ccccc2)C(OCc2ccccc2)C1OCc1ccccc1 (stereo not drawn),–,–,–,–,–,IC50 [8]: 5100 nM
C/C(=C\c1csc(C)n1)[C@@H]1C[C@@H]2O[C@@H]2CCC[C@H](C)[C@H](O)[C@@H](C)C(=O)C(C)(C)[C@@H](O)CC(=O)O1 [EPOTHILONE A],20 nM,5.9 nM,20 nM,5.9 nM,2.2 nM,TP [5]: 76%

Structure (SMILES),IC50 [2],IC50 [3],IC50 [4],IC50 [6],IC50 [7],further results
CSc1nc(/C=C(\C)[C@@H]2C/C=C\CCC[C@H](C)[C@H](O)[C@@H](C)C(=O)C(C)(C)[C@@H](O)CC(=O)O2)cs1,22 nM,28 nM,22 nM,28 nM,9 nM,TP [5]: 92%
C/C(=C\c1ccc(C)cn1)[C@@H]1C[C@@H]2C[C@@]2(C)CCC[C@H](C)[C@H](O)[C@@H](C)C(=O)C(C)(C)CCC(=O)O1,10.9 nM,5.6 nM,10.9 nM,5.6 nM,1.74 nM,–
CSc1nc(/C=C(\C)[C@@H]2C[C@@H]3O[C@]3(C)CCC[C@H](C)[C@H](O)[C@@H](C)C(=O)C(C)(C)[C@@H](O)CC(=O)O2)cs1,0.26 nM,0.25 nM,0.26 nM,0.25 nM,0.17 nM,–
C/C(=C\c1csc(C)n1)[C@@H]1C[C@@H]2O[C@]2(CF)CCC[C@H](C)[C@H](O)[C@@H](C)C(=O)C(C)(C)[C@@H](O)CC(=O)O1,0.4 nM,0.2 nM,0.4 nM,0.2 nM,0.2 nM,TP [5]: 93%
NCCCCCCOC[C@@H]1O[C@@H](OCCc2cc3ccccc3[nH]2)[C@@H](OCc2ccccc2)[C@@H](OCc2ccccc2)[C@@H]1OCc1ccccc1,–,–,–,–,–,IC50 [8]: 11000 nM
NCCCCCOCC1OC(OCCc2cc3ccccc3[nH]2)C(OCc2ccccc2)CC1OCc1ccccc1 (stereo not drawn),–,–,–,–,–,IC50 [8]: 8400 nM
C/C(=C\c1ccc(C)cn1)[C@@H]1C[C@@H]2O[C@]2(C)CCC[C@H](C)[C@H](O)[C@@H](C)C(=O)C(C)(C)[C@@H](O)CC(=O)O1,0.6 nM,0.15 nM,0.6 nM,0.15 nM,0.15 nM,TP [5]: 92%
CSc1nc(/C=C(\C)[C@@H]2C[C@@H]3C[C@@]3(C)CCC[C@H](C)[C@H](O)[C@@H](C)C(=O)C(C)(C)CCC(=O)O2)cs1,5.7 nM,11.5 nM,5.7 nM,11.5 nM,3.5 nM,–
C/C(=C\c1ncccc1C)[C@@H]1C[C@@H]2O[C@]2(C)CCC[C@H](C)[C@H](O)[C@@H](C)C(=O)C(C)(C)[C@@H](O)CC(=O)O1,> 300 nM,> 300 nM,> 300 nM,> 300 nM,> 300 nM,TP [5]: 0%
OCCCCCNCC1OC(OCCc2cc3ccccc3[nH]2)C(OCc2ccccc2)CC1OCc1ccccc1 (stereo not drawn),–,–,–,–,–,IC50 [8]: 10000 nM
CCNC1COC(OC2C(O[C@H]3C#C/C=C\C#C[C@@](C)(O)C(=C/CSSSC)/C3=C(\NC(=O)OC)C(C)=O)OC(C)C(NOC3CC(O)C(SC(=O)c4c(C)c(I)c(OC5OC(C)C(O)C(OC)C5O)c(OC)c4OC)C(C)O3)C2O)CC1OC (stereo partly drawn),–,–,–,–,–,K obs [1]: 0.135 µM
CCNC1COC(OC2C(OC)OC(C)C(NOC3CC(O)C(SC(=O)c4c(C)c(F)c(OC5OC(C)C(O)C(OC)C5O)c(OC)c4OC)C(C)O3)C2O)CC1OC (stereo not drawn),–,–,–,–,–,K obs [1]: 44 µM
CSc1nc(/C=C(\C)[C@@H]2C[C@@H]3C[C@H]3CCC[C@H](C)[C@H](O)[C@@H](C)C(=O)C(C)(C)CCC(=O)O2)cs1,3.2 nM,0.8 nM,3.2 nM,0.8 nM,1.2 nM,–
NCCCCCOCC1CC(OCc2ccccc2)C(OCc2ccccc2)C(OCCc2cc3ccccc3[nH]2)O1 (stereo not drawn),–,–,–,–,–,IC50 [8]: 47000 nM
C/C(=C\c1csc(C)n1)[C@@H]1C[C@@H]2C[C@H]2CCC[C@H](C)[C@H](O)[C@@H](C)C(=O)C(C)(C)CCC(=O)O1,17.2 nM,4.7 nM,17.2 nM,4.7 nM,10.1 nM,–
C/C(=C\c1ccc(C)cn1)[C@@H]1C[C@@H]2C[C@H]2CCC[C@H](C)[C@H](O)[C@@H](C)C(=O)C(C)(C)CCC(=O)O1,5.9 nM,1.4 nM,5.9 nM,1.4 nM,0.6 nM,–
OCCCCCCNCC1OC(OCCc2cc3ccccc3[nH]2)C(OCc2ccccc2)CC1OCc1ccccc1 (stereo not drawn),–,–,–,–,–,IC50 [8]: 34000 nM
C/C(=C\c1csc(C)n1)[C@@H]1C[C@@H]2C[C@@H]2CCC[C@H](C)[C@H](O)[C@@H](C)C(=O)C(C)(C)[C@@H](O)CC(=O)O1,9 nM,2 nM,9 nM,2 nM,0.25 nM,–
